ChEMBL document CHEMBL3097988, “Synthesis and characterization of new N-(4-(4-chloro-1H-imidazol-1-yl)-3-methoxyphenyl)amide/sulfonamide derivatives as possible antimicrobial and antitubercular agents” (2014)
≈ marks a conversion by molar mass, not a printed value.

Experiments:
Assay type in all cases: functional
[1] = tested on: Mycobacterium tuberculosis; assay: Antimicrobial activity against Mycobacterium tuberculosis H37Rv ATCC 27294 at 1 to 100 ug/ml after 7 days by resazurin assay
Summary of the method: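 Preliminary screen at three concentrations (1, 10 and 100) by resazurin microtitre assay. Cultures were grown in Middlebrook 7H9 with 10% OADC, and compounds came from 2 mg/mL DMF stocks with DMF controls. Plates were incubated 7 days at 37 °C, and resazurin colour was read after 1 h. Inhibition was scored as no blue-to-pink change.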

[2] = tested on: Mycolicibacterium smegmatis; assay: Antimicrobial activity against Mycobacterium smegmatis (MC2) ATCC 19420 after 7 days by resazurin assay; conditions: (MC2) ATCC 19420, 168 h
[3] = tested on: Mycobacterium tuberculosis; assay: Antimicrobial activity against Mycobacterium tuberculosis H37Rv ATCC 27294 after 7 days by resazurin assay; conditions: H37Rv ATCC 27294, 168 h
Summary of the method: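 Resazurin microtitre assay. Cultures were grown in Middlebrook 7H9 with 10% OADC and added to fresh medium in 96-well plates. Test compounds came from 2 mg/mL DMF stocks, with DMF-only controls. Plates were incubated 7 days at 37 °C, then resazurin was added and read after 1 h at 37 °C. MIC was the lowest concentration preventing the blue-to-pink change.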

Rhizopus = assay: Antimicrobial activity against Rhizopus sp. after 3 to 4 days by serial plate dilution method
Summary of the method: (§1)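 Fungal MIC by serial plate dilution. Sabouraud agar (peptone, D-glucose, agar; pH 5.7) plates seeded with saline spore suspension, dried 1 h at 37 °C. Wells punched and filled with compound in DMSO; DMSO-only control. Triplicate plates held 3–4 days at 37 °C; inhibition zone diameter measured. Amphotericin B positive control. Tested range […] per mL.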

Aspergillus flavus = assay: Antimicrobial activity against Aspergillus flavus after 3 to 4 days by serial plate dilution method; summary of the method: as §1
Candida albicans = assay: Antimicrobial activity against Candida albicans after 3 to 4 days by serial plate dilution method; summary of the method: as §1
Klebsiella pneumoniae = assay: Antimicrobial activity against Klebsiella pneumoniae ATCC 13883 after 16 to 18 hrs by serial plate dilution method
Summary of the method: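 Bacterial MIC by serial dilution in Mueller-Hinton broth adjusted to pH 5.0 with phosphate buffer. Tubes inoculated with standardized bacterial suspension, incubated 16–18 h at 37 °C. MIC read as lowest concentration with no visible growth. Range […] per mL. DMSO as negative control, ciprofloxacin as positive control.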

Escherichia coli = assay: Antimicrobial activity against Escherichia coli ATCC 25922 after 16 to 18 hrs by […]
Staphylococcus aureus = assay: Antimicrobial activity against Staphylococcus aureus ATCC 25923 after 16 to 18 hrs by […]
[4] = tested on: Mycolicibacterium fortuitum; assay: Antimicrobial activity against Mycobacterium fortuitum ATCC 19542 after 7 days by resazurin assay; conditions: ATCC 19542, 168 h

For `COc1cc(NC(=O)c2ccc([N+](=O)[O-])cc2)ccc1-n1cnc(Cl)c1`, the “inhibition (INH)” value [1] was less than 90%, the MIC [2] was 2.5 µg/mL (≈ 6.71 µM) and the MIC [3] was 1.25 µg/mL (≈ 3.35 µM). For the same molecule, the MIC (Rhizopus) was 256 µg/mL (≈ 687 µM), the MIC (Aspergillus flavus) was greater than 256 µg/mL and the MIC (Candida albicans) was greater than 256 µg/mL. It also gave an MIC (Klebsiella pneumoniae) greater than 256 µg/mL, an MIC (Escherichia coli) greater than 256 µg/mL and an MIC (Staphylococcus aureus) of 256 µg/mL (≈ 687 µM). For the same molecule, the MIC [4] was 1.25 µg/mL (≈ 3.35 µM).

In the case of `COc1cc(NC(=O)c2cccs2)ccc1-n1cnc(Cl)c1`, the “inhibition (INH)” value [1] is reported as 90%, the MIC [2] is reported as 1.25 µg/mL (≈ 3.74 µM) and the MIC [3] is reported as 5 µg/mL (≈ 15 µM). For the same molecule, the MIC (Rhizopus) was 32 µg/mL (≈ 95.9 µM), the MIC (Aspergillus flavus) was 64 µg/mL (≈ 192 µM) and the MIC (Candida albicans) was 256 µg/mL (≈ 767 µM). The MIC (Klebsiella pneumoniae) was 64 µg/mL (≈ 192 µM), the MIC (Escherichia coli) was 128 µg/mL (≈ 383 µM) and the MIC (Staphylococcus aureus) was 128 µg/mL (≈ 383 µM). It also gave an MIC [4] of 2.5 µg/mL (≈ 7.49 µM).

`COc1cc(F)c(S(=O)(=O)Nc2ccc(-n3cnc(Cl)c3)c(OC)c2)c(C(F)(F)F)c1` was tested, and the “inhibition (INH)” value [1] was less than 90%, the MIC [2] was 10 µg/mL (≈ 20.8 µM) and the MIC [3] was 5 µg/mL (≈ 10.4 µM). For the same molecule, the MIC (Rhizopus) was 256 µg/mL (≈ 534 µM), the MIC (Aspergillus flavus) was 128 µg/mL (≈ 267 µM) and the MIC (Candida albicans) was 128 µg/mL (≈ 267 µM). The MIC (Klebsiella pneumoniae) was 32 µg/mL (≈ 66.7 µM), the MIC (Escherichia coli) was 128 µg/mL (≈ 267 µM) and the MIC (Staphylococcus aureus) was 64 µg/mL (≈ 133 µM).

For `COc1cc(NC(=O)Cc2cccc(C(F)(F)F)c2)ccc1-n1cnc(Cl)c1`, the “inhibition (INH)” value [1] was less than 90%, the MIC [2] was 10 µg/mL (≈ 24.4 µM) and the MIC [3] was 2.5 µg/mL (≈ 6.1 µM). The MIC (Rhizopus) was greater than 256 µg/mL, the MIC (Aspergillus flavus) was 256 µg/mL (≈ 625 µM) and the MIC (Candida albicans) was 128 µg/mL (≈ 312 µM). For the same molecule, the MIC (Klebsiella pneumoniae) was 64 µg/mL (≈ 156 µM), the MIC (Escherichia coli) was 256 µg/mL (≈ 625 µM) and the MIC (Staphylococcus aureus) was 128 µg/mL (≈ 312 µM). For the same molecule, the MIC [4] was 10 µg/mL (≈ 24.4 µM).

With `COc1cc(NS(=O)(=O)c2cccc([N+](=O)[O-])c2Cl)ccc1-n1cnc(Cl)c1` the “inhibition (INH)” value [1] was less than 90%, the MIC [2] was 2.5 µg/mL (≈ 5.64 µM) and the MIC [3] was 2.5 µg/mL (≈ 5.64 µM). It also gave an MIC (Rhizopus) of 256 µg/mL (≈ 578 µM), an MIC (Aspergillus flavus) of 128 µg/mL (≈ 289 µM) and an MIC (Candida albicans) of 64 µg/mL (≈ 144 µM). It also gave an MIC (Klebsiella pneumoniae) of 32 µg/mL (≈ 72.2 µM), an MIC (Escherichia coli) of 128 µg/mL (≈ 289 µM) and an MIC (Staphylococcus aureus) of 8 µg/mL (≈ 18 µM).

With `COc1cc(NS(=O)(=O)c2ccc([N+](=O)[O-])cc2)ccc1-n1cnc(Cl)c1` the “inhibition (INH)” value [1] was 90%, the MIC [2] was 10 µg/mL (≈ 24.5 µM) and the MIC [3] was 0.625 µg/mL (≈ 1.53 µM). It also gave an MIC (Rhizopus) of 64 µg/mL (≈ 157 µM), an MIC (Aspergillus flavus) of 128 µg/mL (≈ 313 µM) and an MIC (Candida albicans) of 256 µg/mL (≈ 626 µM). For the same molecule, the MIC (Klebsiella pneumoniae) was 64 µg/mL (≈ 157 µM), the MIC (Escherichia coli) was 128 µg/mL (≈ 313 µM) and the MIC (Staphylococcus aureus) was 128 µg/mL (≈ 313 µM). For the same molecule, the MIC [4] was 1.25 µg/mL (≈ 3.06 µM).

With `COc1cc(NC(=O)c2ccc(C(F)(F)F)cc2)ccc1-n1cnc(Cl)c1` the “inhibition (INH)” value [1] was 90%, the MIC [2] was 2.5 µg/mL (≈ 6.32 µM) and the MIC [3] was 1.25 µg/mL (≈ 3.16 µM). The MIC (Rhizopus) was 64 µg/mL (≈ 162 µM), the MIC (Aspergillus flavus) was 128 µg/mL (≈ 323 µM) and the MIC (Candida albicans) was 32 µg/mL (≈ 80.9 µM). The MIC (Klebsiella pneumoniae) was 64 µg/mL (≈ 162 µM), the MIC (Escherichia coli) was 64 µg/mL (≈ 162 µM) and the MIC (Staphylococcus aureus) was 128 µg/mL (≈ 323 µM). For the same molecule, the MIC [4] was 1.25 µg/mL (≈ 3.16 µM).

With `COc1ccc(S(=O)(=O)Nc2ccc(-n3cnc(Cl)c3)c(OC)c2)cc1OC` the “inhibition (INH)” value [1] was 90%, the MIC [2] was 1.25 µg/mL (≈ 2.95 µM) and the MIC [3] was 1.25 µg/mL (≈ 2.95 µM). The MIC (Rhizopus) was 128 µg/mL (≈ 302 µM), the MIC (Aspergillus flavus) was 256 µg/mL (≈ 604 µM) and the MIC (Candida albicans) was 128 µg/mL (≈ 302 µM). For the same molecule, the MIC (Klebsiella pneumoniae) was 256 µg/mL (≈ 604 µM), the MIC (Escherichia coli) was 128 µg/mL (≈ 302 µM) and the MIC (Staphylococcus aureus) was 256 µg/mL (≈ 604 µM). It also gave an MIC [4] of 1.25 µg/mL (≈ 2.95 µM).

With `CO[C@H]1/C=C/O[C@@]2(C)Oc3c(C)c(O)c4c(O)c(c(/C=N/N5CCN(C)CC5)c(O)c4c3C2=O)NC(=O)/C(C)=C\C=C\[C@H](C)[C@H](O)[C@@H](C)[C@@H](O)[C@@H](C)[C@H](OC(C)=O)[C@@H]1C` [RIFAMPIN] the “inhibition (INH)” value [1] was 95%, the MIC [2] was 1.5 µg/mL (≈ 1.82 µM) and the MIC [3] was 0.5 µg/mL (≈ 0.608 µM). For the same molecule, the MIC [4] was 1.5 µg/mL (≈ 1.82 µM).

`COc1cc(NS(=O)(=O)c2cccs2)ccc1-n1cnc(Cl)c1` was tested, and the “inhibition (INH)” value [1] was 90%, the MIC [2] was 1.25 µg/mL (≈ 3.38 µM) and the MIC [3] was 1.25 µg/mL (≈ 3.38 µM). It also gave an MIC (Rhizopus) of 128 µg/mL (≈ 346 µM), an MIC (Aspergillus flavus) of 256 µg/mL (≈ 692 µM) and an MIC (Candida albicans) of 64 µg/mL (≈ 173 µM). The MIC (Klebsiella pneumoniae) was 256 µg/mL (≈ 692 µM), the MIC (Escherichia coli) was 64 µg/mL (≈ 173 µM) and the MIC (Staphylococcus aureus) was 128 µg/mL (≈ 346 µM). The MIC [4] was 1.25 µg/mL (≈ 3.38 µM).

`COc1cc(NC(=O)c2ccccc2)ccc1-n1cnc(Cl)c1` was tested, and the “inhibition (INH)” value [1] was less than 90%, the MIC [2] was 10 µg/mL (≈ 30.5 µM) and the MIC [3] was 5 µg/mL (≈ 15.3 µM). The MIC (Rhizopus) was 128 µg/mL (≈ 391 µM), the MIC (Aspergillus flavus) was 256 µg/mL (≈ 781 µM) and the MIC (Candida albicans) was 256 µg/mL (≈ 781 µM). The MIC (Klebsiella pneumoniae) was 128 µg/mL (≈ 391 µM), the MIC (Escherichia coli) was 256 µg/mL (≈ 781 µM) and the MIC (Staphylococcus aureus) was 128 µg/mL (≈ 391 µM).

With `COc1cc(NS(=O)(=O)c2ccccc2)ccc1-n1cnc(Cl)c1` the “inhibition (INH)” value [1] was less than 90%, the MIC [2] was 10 µg/mL (≈ 27.5 µM) and the MIC [3] was 5 µg/mL (≈ 13.7 µM). The MIC (Rhizopus) was 64 µg/mL (≈ 176 µM), the MIC (Aspergillus flavus) was 128 µg/mL (≈ 352 µM) and the MIC (Candida albicans) was 128 µg/mL (≈ 352 µM). For the same molecule, the MIC (Klebsiella pneumoniae) was 128 µg/mL (≈ 352 µM), the MIC (Escherichia coli) was 64 µg/mL (≈ 176 µM) and the MIC (Staphylococcus aureus) was 8 µg/mL (≈ 22 µM).

In the case of `COc1cc(NC(=O)c2ccco2)ccc1-n1cnc(Cl)c1`, the “inhibition (INH)” value [1] is reported as less than 90%, the MIC [3] is reported as 5 µg/mL (≈ 15.7 µM) and the MIC (Rhizopus) is reported as greater than 256 µg/mL. It also gave an MIC (Aspergillus flavus) of 128 µg/mL (≈ 403 µM), an MIC (Candida albicans) greater than 256 µg/mL and an MIC (Klebsiella pneumoniae) greater than 256 µg/mL. The MIC (Escherichia coli) was 128 µg/mL (≈ 403 µM) and the MIC (Staphylococcus aureus) was greater than 256 µg/mL.

`COc1cc(NS(=O)(=O)c2ccco2)ccc1-n1cnc(Cl)c1` was tested, and the “inhibition (INH)” value [1] was less than 90%, the MIC [2] was 10 µg/mL (≈ 28.3 µM) and the MIC [3] was 5 µg/mL (≈ 14.1 µM). It also gave an MIC (Rhizopus) of 256 µg/mL (≈ 724 µM), an MIC (Aspergillus flavus) of 64 µg/mL (≈ 181 µM) and an MIC (Candida albicans) of 128 µg/mL (≈ 362 µM). The MIC (Klebsiella pneumoniae) was greater than 256 µg/mL, the MIC (Escherichia coli) was 64 µg/mL (≈ 181 µM) and the MIC (Staphylococcus aureus) was 128 µg/mL (≈ 362 µM).
